Reference: ChEMBL document CHEMBL1157410, “7-aryl 1,5-dihydro-benzo[e][1,4]oxazepin-2-ones and analogs as non-steroidal progesterone receptor antagonists” (Bioorg Med Chem, 2008)
pIC50: −log10 of the molar value.

Columns and labels:
Progesterone receptor = target: T1, Progesterone receptor (Homo sapiens, UniProt P06401); test: Inhibition of progesterone receptor mediated progesterone-induced alkaline phosphatase activity in human T47D cells; type: cell-based
T1 sequence (P06401 whole entry): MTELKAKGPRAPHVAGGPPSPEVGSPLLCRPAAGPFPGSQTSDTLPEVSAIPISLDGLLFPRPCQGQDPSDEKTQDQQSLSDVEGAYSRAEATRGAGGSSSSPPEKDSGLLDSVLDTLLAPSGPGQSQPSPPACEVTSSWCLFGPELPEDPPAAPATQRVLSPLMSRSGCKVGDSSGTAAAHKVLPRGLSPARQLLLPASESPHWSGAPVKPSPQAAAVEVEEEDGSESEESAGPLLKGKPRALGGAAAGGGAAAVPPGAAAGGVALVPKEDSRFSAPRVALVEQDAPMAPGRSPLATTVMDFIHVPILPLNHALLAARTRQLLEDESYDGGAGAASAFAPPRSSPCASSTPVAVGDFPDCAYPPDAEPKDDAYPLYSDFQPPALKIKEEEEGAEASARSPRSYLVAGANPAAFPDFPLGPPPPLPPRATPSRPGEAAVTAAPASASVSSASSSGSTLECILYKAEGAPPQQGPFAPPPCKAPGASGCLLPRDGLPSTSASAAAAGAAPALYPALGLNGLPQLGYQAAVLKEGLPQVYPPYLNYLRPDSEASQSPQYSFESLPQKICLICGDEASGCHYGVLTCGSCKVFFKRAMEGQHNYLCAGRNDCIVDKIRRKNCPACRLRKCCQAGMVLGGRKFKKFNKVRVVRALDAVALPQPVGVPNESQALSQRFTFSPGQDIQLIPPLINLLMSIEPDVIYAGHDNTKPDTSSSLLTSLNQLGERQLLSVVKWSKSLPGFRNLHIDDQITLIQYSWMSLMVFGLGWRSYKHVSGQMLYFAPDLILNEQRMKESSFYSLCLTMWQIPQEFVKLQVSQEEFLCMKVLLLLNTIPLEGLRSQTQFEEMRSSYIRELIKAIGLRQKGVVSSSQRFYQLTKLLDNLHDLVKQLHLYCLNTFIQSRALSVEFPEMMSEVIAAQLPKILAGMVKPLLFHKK

Glucocorticoid receptor = target: T2, Glucocorticoid receptor (Homo sapiens, UniProt P04150); test: Antagonist activity at cloned glucocorticoid receptor-ligand binding domain expressed in african green monkey COS7 cells by GAL4 luciferase reporter assay; type: cell-based, COS-7
T2 sequence (P04150 whole entry): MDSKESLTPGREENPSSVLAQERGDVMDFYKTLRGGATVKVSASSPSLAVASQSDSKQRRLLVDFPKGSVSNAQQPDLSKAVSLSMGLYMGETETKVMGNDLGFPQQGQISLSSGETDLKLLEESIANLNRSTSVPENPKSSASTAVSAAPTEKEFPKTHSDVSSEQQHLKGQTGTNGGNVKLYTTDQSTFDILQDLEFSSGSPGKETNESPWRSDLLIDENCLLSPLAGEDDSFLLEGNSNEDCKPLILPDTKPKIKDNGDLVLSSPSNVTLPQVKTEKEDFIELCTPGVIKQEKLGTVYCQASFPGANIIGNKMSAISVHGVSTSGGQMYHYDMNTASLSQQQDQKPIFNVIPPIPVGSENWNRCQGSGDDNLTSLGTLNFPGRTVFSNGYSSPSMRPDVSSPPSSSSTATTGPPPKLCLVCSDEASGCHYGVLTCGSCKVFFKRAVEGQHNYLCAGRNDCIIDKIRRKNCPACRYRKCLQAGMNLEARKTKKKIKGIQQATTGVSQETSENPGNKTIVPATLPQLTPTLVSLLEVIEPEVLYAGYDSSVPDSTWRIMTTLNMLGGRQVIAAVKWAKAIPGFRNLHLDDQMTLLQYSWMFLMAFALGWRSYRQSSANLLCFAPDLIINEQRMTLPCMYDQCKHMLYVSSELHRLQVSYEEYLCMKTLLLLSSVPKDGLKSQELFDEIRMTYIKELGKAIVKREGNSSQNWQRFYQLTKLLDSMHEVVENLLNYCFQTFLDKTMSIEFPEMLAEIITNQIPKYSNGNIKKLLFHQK

[1] = target: T3, Mineralocorticoid receptor (Homo sapiens) (UniProt P08235); test: (§1) Antagonist activity at cloned mineralocorticoid receptor-ligand binding domain expressed in african green monkey COS7 cells by GAL4 luciferase reporter assay; type: cell-based; conditions: COS-7; concentration not given here
T3 sequence (whole entry): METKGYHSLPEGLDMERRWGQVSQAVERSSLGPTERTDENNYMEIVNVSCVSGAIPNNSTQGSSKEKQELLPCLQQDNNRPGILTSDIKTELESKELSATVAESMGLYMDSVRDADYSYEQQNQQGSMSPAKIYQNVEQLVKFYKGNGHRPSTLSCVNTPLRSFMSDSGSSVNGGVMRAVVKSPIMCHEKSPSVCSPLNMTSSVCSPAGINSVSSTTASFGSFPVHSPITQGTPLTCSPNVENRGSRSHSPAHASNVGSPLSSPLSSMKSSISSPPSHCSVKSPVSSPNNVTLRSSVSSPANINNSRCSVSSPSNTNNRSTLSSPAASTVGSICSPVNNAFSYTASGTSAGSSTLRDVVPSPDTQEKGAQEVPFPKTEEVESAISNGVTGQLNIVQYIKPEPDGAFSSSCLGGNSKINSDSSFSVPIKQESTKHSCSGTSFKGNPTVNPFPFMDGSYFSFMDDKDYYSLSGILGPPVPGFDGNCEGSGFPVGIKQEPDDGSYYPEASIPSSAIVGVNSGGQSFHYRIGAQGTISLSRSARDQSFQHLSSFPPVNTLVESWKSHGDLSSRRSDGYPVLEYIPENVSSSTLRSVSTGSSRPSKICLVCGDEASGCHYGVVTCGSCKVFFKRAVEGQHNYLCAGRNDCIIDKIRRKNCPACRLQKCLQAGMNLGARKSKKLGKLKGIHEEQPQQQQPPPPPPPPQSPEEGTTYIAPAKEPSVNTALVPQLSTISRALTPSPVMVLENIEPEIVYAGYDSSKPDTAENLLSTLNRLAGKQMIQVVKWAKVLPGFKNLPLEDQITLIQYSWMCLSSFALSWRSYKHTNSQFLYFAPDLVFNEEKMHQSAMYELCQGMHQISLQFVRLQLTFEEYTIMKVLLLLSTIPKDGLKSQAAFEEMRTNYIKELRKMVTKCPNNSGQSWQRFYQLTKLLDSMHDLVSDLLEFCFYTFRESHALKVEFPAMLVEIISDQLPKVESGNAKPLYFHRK
How it was run: (§2)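 GAL4 DNA-binding domain fused to receptor ligand-binding domain, one-hybrid format. LBD fusion and GAL4_UAS (5 copies, E1b minimal TATA) luciferase reporter plasmids, 50 ng/well each, transfected 16 h into COS-7 cells. Cells grown in phenol red-free DMEM with 10% charcoal/dextran-treated FBS. Compound exposure 20 h, then luciferase read on lysates. Mean of at least duplicate determinations.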

[2] = target: T4, Mineralocorticoid receptor (Homo sapiens, UniProt P08235); test: as §1; type: cell-based, COS-7; how it was run: as §2
T4 sequence (P08235 whole entry): T3 sequence (whole entry)

SMILES | pIC50 (Progesterone receptor) | pIC50 (Glucocorticoid receptor) | inhibition [1] [%] | pIC50 [2]
CCC1(c2ccco2)OCC(=O)Nc2ccc(-c3cc(F)cc(C#N)c3)cc21 (configuration not stated) | 7.93 | 6.72 | 82 | < 5.52
CC1(C)OCC(=O)Nc2ccc(-c3cc(F)cc(C#N)c3)cc21 | 7.60 | < 5.52 | 32 | < 5.52
N#Cc1cc(F)cc(-c2ccc3c(c2)C(c2ccco2)(c2ccco2)OCC(=O)N3)c1 | 7.88 | 5.89 | 60 | < 5.52
